From ChEMBL document CHEMBL1955779, “Favourable involvement of α2A-adrenoreceptor antagonism in the I₂-imidazoline binding sites-mediated morphine analgesia enhancement” (Bioorg Med Chem, 2012)
Active and inactive are the calls of the source. No cut-off for these calls is given here.

Assays:
[1] = biological target: T1, Alpha-2C adrenergic receptor (Homo sapiens) (UniProt P18825); experiment: Antagonist activity at human Alpha-2C adrenergic receptor expressed in CHO cells assessed as inhibition of clonidine-induced extracellular acidification after 30 mins by cytosensor microphysiometry; type: functional, cell-based
T1 sequence (whole entry): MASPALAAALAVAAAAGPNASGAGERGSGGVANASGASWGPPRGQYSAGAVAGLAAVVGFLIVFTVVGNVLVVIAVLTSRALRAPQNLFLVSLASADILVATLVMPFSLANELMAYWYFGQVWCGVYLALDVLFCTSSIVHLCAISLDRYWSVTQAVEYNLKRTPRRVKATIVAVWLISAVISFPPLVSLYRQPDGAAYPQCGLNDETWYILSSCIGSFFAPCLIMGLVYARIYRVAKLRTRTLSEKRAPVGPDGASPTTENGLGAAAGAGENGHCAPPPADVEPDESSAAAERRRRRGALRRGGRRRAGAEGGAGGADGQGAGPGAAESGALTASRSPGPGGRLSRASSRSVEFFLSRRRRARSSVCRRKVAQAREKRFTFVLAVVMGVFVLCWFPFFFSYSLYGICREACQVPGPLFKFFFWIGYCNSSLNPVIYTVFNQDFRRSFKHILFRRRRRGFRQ
Procedure, shortened: (§1)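 pKb from cytosensor microphysiometry on CHO cells each expressing one human α2 subtype (α2A, α2B or α2C). Antagonist shift of the clonidine agonist concentration-effect curve was measured. Means ± SEM of three to six separate experiments.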

[2] = biological target: T2, Alpha-2B adrenergic receptor (Homo sapiens) (UniProt P18089); experiment: Antagonist activity at human alpha2B adrenergic receptor expressed in CHO cells assessed as inhibition of clonidine-induced extracellular acidification after 30 mins by cytosensor microphysiometry; type: functional, cell-based; procedure, shortened: as §1
T2 sequence (whole entry): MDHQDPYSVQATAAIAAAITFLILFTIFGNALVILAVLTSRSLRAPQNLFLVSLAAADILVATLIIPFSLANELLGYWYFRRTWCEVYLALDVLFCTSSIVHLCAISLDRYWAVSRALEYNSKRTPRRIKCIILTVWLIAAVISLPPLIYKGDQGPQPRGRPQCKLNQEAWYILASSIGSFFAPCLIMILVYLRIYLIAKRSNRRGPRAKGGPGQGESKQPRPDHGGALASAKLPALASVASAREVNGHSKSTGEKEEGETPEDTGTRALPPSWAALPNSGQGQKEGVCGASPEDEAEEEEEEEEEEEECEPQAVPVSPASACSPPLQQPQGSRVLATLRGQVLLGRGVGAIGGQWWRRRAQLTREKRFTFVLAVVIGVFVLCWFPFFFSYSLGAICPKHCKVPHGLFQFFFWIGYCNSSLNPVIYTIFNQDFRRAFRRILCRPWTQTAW

[3] = biological target: T3, Alpha-2C adrenergic receptor (Homo sapiens, UniProt P18825); experiment: Displacement of [3H]RX821002 from human Alpha-2C adrenergic receptor expressed in CHO cells after 30 mins by scintillation counting; type: cell-based
T3 sequence (P18825 whole entry): T1 sequence (whole entry)

[4] = biological target: T4, Alpha-2A adrenergic receptor (Homo sapiens, UniProt P08913); experiment: Displacement of [3H]RX821002 from human alpha2A adrenergic receptor expressed in CHO cells after 30 mins by scintillation counting; type: cell-based
T4 sequence (P08913 whole entry): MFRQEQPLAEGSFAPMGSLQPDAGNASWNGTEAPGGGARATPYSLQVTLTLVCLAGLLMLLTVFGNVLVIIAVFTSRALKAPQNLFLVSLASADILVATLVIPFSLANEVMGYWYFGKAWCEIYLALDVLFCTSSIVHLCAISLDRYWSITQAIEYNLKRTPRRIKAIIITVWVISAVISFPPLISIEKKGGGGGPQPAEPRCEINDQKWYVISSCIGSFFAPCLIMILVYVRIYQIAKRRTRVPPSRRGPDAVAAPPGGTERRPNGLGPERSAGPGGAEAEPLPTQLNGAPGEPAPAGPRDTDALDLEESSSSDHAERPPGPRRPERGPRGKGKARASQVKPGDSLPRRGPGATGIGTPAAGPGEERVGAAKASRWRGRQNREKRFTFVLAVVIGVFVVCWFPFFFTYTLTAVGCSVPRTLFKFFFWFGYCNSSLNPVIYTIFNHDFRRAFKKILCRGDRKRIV

[5] = biological target: T5, Alpha-2A adrenergic receptor (Homo sapiens) (UniProt P08913); experiment: Antagonist activity at human alpha2A adrenergic receptor expressed in CHO cells assessed as inhibition of clonidine-induced extracellular acidification after 30 mins by cytosensor microphysiometry; type: functional, cell-based; procedure, shortened: as §1
T5 sequence (whole entry): T4 sequence (P08913 whole entry)

[6] = biological target: T6, Alpha-2B adrenergic receptor (Homo sapiens, UniProt P18089); experiment: Displacement of [3H]RX821002 from human alpha2B adrenergic receptor expressed in CHO cells after 30 mins by scintillation counting; type: cell-based
T6 sequence (P18089 whole entry): T2 sequence (whole entry)

[7] = Displacement of [3H]2-BFI from Sprague-Dawley rat I2 imidazoline binding site by liquid scintillation counting
Mus musculus [8] = experiment: Analgesic activity in CD1 mouse assessed as latency in radiant heat-induced tail flick at 5 mg/kg, sc after 30 mins; type: functional, organism-based; parameters: dose 5 mg/kg
Procedure, shortened: (§2)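 Male CD-1 mice, 25–35 g. Radiant heat tail-flick: I.R. source aimed at lower third of tail; basal latency (2-3 s) is the mean of two trials 30 min apart. Test agent 1 or 2 mg/kg ip, or distilled water vehicle, given 15 min before morphine 5.0 mg/kg sc or saline. Readings at 30, 60, 90, 120 and 240 min after morphine, as %MPE; 8–10 mice, means ± SEM.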

Mus musculus [9] = experiment: Potentiation of morphine-induced analgesic activity in CD1 mouse assessed as latency in radiant heat-induced tail flick at 1.250 mg/kg, ip administered 15 mins prior to morphine measured up to 120 mins; type: functional, organism-based; parameters: dose 1.25 mg/kg
Procedure, shortened: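 Male CD-1 mice (25–35 g) were given ip pretreatment in distilled-water vehicle 15 min before morphine 5.0 mg/kg sc or saline. Radiant-heat IR tail-flick was applied to the lower third of the tail. Basal latency (2–3 s) was the mean of two trials 30 min apart. Readings at 30, 60, 90, 120 and 240 min post-morphine were expressed as %MPE. Means ± SEM, 8–10 mice.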

Mus musculus [10] = experiment: Potentiation of morphine-induced analgesic activity in CD1 mouse assessed as latency in radiant heat-induced tail flick at 2 mg/kg, ip administered 15 mins prior to morphine measured up to 120 mins; type: functional, organism-based; parameters: dose 2 mg/kg; procedure, shortened: as §2
Mus musculus [11] = experiment: Potentiation of morphine-induced analgesic activity in CD1 mouse assessed as latency in radiant heat-induced tail flick at 1 mg/kg, ip administered 15 mins prior to morphine measured up to 120 mins; type: functional, organism-based; parameters: dose 1 mg/kg; procedure, shortened: as §2
Mus musculus [12] = experiment: Antinociceptive activity in CD1 mouse assessed as latency in radiant heat-induced tail flick at 1 mg/kg, ip from 30 to 240 mins; type: functional, organism-based; parameters: dose 1 mg/kg; procedure, shortened: as §2
[13] = biological target: T7, 5-hydroxytryptamine receptor 1A (Homo sapiens, UniProt P08908); experiment: Binding affinity to 5HT1A receptor
T7 sequence (P08908 whole entry): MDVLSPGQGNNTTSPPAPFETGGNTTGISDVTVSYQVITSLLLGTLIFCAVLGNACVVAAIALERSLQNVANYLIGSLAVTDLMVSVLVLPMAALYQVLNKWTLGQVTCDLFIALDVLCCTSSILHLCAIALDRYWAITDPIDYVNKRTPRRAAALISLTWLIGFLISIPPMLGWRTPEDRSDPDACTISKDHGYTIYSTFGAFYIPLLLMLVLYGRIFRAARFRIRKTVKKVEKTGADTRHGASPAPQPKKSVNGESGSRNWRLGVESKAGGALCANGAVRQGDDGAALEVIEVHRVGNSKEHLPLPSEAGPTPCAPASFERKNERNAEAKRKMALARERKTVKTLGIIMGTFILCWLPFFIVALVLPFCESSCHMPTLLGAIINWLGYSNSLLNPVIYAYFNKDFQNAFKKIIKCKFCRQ

Mus musculus [14] = experiment: Potentiation of morphine-induced analgesic activity in ip dosed CD1 mouse assessed as latency in radiant heat-induced tail flick administered 15 mins prior to morphine in the presence of 2 mg/kg, ip of idazoxan; type: functional; details: route intraperitoneal
Procedure, shortened: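 CD-1 mice, radiant heat tail-flick. […] Test agent given 15 min before morphine 5.0 mg/kg sc. Latency read after morphine.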

[15] = biological target: T8, Alpha-1A adrenergic receptor (Homo sapiens, UniProt P35348); experiment: Binding affinity to alpha1A adrenergic receptor
T8 sequence (P35348 whole entry): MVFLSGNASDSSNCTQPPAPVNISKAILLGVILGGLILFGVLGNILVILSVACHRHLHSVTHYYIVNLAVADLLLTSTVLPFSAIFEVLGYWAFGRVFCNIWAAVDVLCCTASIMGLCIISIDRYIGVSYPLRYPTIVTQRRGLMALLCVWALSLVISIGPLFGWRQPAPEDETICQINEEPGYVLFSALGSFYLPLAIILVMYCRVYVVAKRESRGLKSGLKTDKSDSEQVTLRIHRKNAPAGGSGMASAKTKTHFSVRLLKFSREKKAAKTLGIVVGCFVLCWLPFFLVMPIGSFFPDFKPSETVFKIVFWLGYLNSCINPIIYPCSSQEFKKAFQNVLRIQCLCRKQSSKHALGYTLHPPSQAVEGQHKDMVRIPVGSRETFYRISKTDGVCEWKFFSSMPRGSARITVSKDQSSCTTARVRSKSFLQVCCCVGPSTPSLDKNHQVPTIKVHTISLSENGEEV

Mus musculus [16] = experiment: Antinociceptive activity in CD1 mouse assessed as latency in radiant heat-induced tail flick at 2 mg/kg, ip from 30 to 240 mins; type: functional, organism-based; parameters: dose 2 mg/kg; procedure, shortened: as §2
[17] = Binding affinity to I2 imidazoline binding site
[18] = Selectivity ratio of I2 imidazoline binding site to alpha2 adrenergic receptor

Row | Structure (SMILES) | pKb [1] | pKb [2] | Ki [3] | Ki [4] | pKb [5] | Ki [6] | further results
1 | c1ccc([C@H]2CO[C@H](C3=NCCN3)CO2)cc1 | < 5 | < 5 | > 10 µM | 7.94 µM | < 5 | > 10 µM | pKi [7]: 5.48
2 | c1ccc([C@@H]2CO[C@@H](C3=NCCN3)CO2)cc1 | < 5 | < 5 | > 10 µM | 0.398 µM | 6.4 | > 10 µM | pKi [7]: 6.52
3 | c1ccc(C2(c3ccccc3)COC(C3=NCCN3)CO2)cc1 (configuration not stated) | < 5 | < 5 | 7.41 µM | > 10 µM | < 5 | 2.82 µM | 
4 | c1ccc(C2(c3ccccc3)COCC(C3=NCCN3)O2)cc1 (configuration not stated) | < 5 | < 5 | 6.17 µM | 3.8 µM | 5.37 | 4.47 µM | 
5 | CN1CC[C@]23c4c5ccc(O)c4O[C@H]2[C@@H](O)C=C[C@H]3[C@H]1C5 |  |  |  |  |  |  | Activity (Mus musculus [8]): Active
6 | COC(=O)[C@@H]1[C@H]2C[C@H]3c4[nH]c5ccccc5c4CCN3C[C@@H]2CC[C@@H]1O |  |  |  |  |  |  | Activity (Mus musculus [9]): inactive
7 | c1ccc(C2COC(C3=NCCN3)CO2)cc1 (racemic) | < 5 | < 5 | > 10 µM | 0.501 µM | 6.4 | > 10 µM | Activity (Mus musculus [10]): Active; Activity (Mus musculus [11]): Active; Activity (Mus musculus [12]): inactive; Ki [13]: > 10 µM; Activity (Mus musculus [14]): -24%; Ki [15]: > 10 µM; Activity (Mus musculus [16]): inactive; pKi [7]: 6.35
8 | c1ccc([C@@H]2CO[C@H](C3=NCCN3)CO2)cc1 (relative stereo) | < 5 | 5.5 | > 10 µM | > 10 µM | < 5 | > 10 µM | 
9 | c1ccc([C@H]2COC[C@@H](C3=NCCN3)O2)cc1 (relative stereo) | < 5 | 5.18 | > 10 µM | 5.37 µM | < 5 | > 10 µM | 
10 | c1ccc([C@@H]2COC[C@@H](C3=NCCN3)O2)cc1 (relative stereo) | < 5 | < 5 | > 10 µM | 6.31 µM | < 5 | > 10 µM | 
11 | c1ccc2c(c1)OCC(C1=NCCN1)O2 (configuration not stated) [IDAZOXAN] | 7.92 | 7.16 |  |  | 7.73 |  | Activity (Mus musculus [10]): inactive; pKi [17]: 8.37
12 | c1ccc(CCC2=NCCN2)cc1 [PHENYZOLINE] |  |  |  |  |  |  | pKi [17]: 8.6; Selectivity ratio [18]: 794
